Results published in ChEMBL document CHEMBL4028832, “Design and synthesis of 1,2,3-triazolo-phenanthrene hybrids as cytotoxic agents” (Bioorg Med Chem Lett, 2017).
Calls of active or inactive are those of the source. The calls are words filed in the database; no cut-off is given here.

Experiments:
A549 = assay: Cytotoxicity against human A549 cells after 48 hrs by MTT assay; type: functional, cell-based; settings: A549, 48 h
Method in brief: (§1)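 The human cancer lines and mouse 4T1 breast cells were treated with compound for 48 h and assessed by MTT assay. IC50 is the concentration giving 50% inhibition. 5-Fluorouracil served as the MTT standard.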

PC-3 = assay: Cytotoxicity against human PC3 cells after 48 hrs by MTT assay; type: functional, cell-based; settings: PC-3, 48 h; method in brief: as §1
DU-145 = assay: Cytotoxicity against human DU145 cells after 48 hrs by MTT assay; type: functional, cell-based; settings: DU-145, 48 h; method in brief: as §1
HGC-27 = assay: Cytotoxicity against human HGC27 cells after 48 hrs by MTT assay; type: functional, cell-based; settings: HGC-27, 48 h; method in brief: as §1
HeLa = assay: Cytotoxicity against human HeLa cells after 48 hrs by MTT assay; type: functional, cell-based; method in brief: as §1
BT-549 = assay: Cytotoxicity against human BT549 cells after 48 hrs by MTT assay; type: functional, cell-based; settings: BT-549, 48 h; method in brief: as §1
MDA-MB-231 = assay: Cytotoxicity against human MDA-MB-231 cells after 48 hrs by MTT assay; type: functional, cell-based; settings: MDA-MB-231, 48 h; method in brief: as §1
MDA-MB-453 = assay: Cytotoxicity against human MDA-MB-453 cells after 48 hrs by MTT assay; type: functional, cell-based; settings: MDA-MB-453, 48 h; method in brief: as §1
4T1 = assay: Cytotoxicity against mouse 4T1 cells after 48 hrs by MTT assay; type: functional, cell-based; settings: 4T1, 48 h; method in brief: as §1
Bos taurus = organism: Bos taurus; assay: Binding affinity to calf thymus DNA assessed as increase in viscosity at 5 uM by Rolling-ball viscometric method

Row | Compound | IC50 (A549) [µM] | IC50 (PC-3) [µM] | IC50 (DU-145) [µM] | IC50 (HGC-27) [µM] | IC50 (HeLa) [µM] | IC50 (BT-549) [µM] | IC50 (MDA-MB-231) [µM] | IC50 (MDA-MB-453) [µM] | IC50 (4T1) [µM] | Activity (Bos taurus)
1 | C=CCc1ccc(OCc2cn(Cc3cc4cc(OC)c(OC)cc4c4cc(OC)c(OC)cc34)nn2)c(OC)c1 | > 20 | > 20 | > 20 | 7.6 | 7.12 | > 20 | > 20 | > 20 | 7.3 | 
2 | COc1cc2cc(Cn3cc(CN4C(=O)c5ccccc5C4=O)nn3)c3cc(OC)c(OC)cc3c2cc1OC | > 20 | 7.6 | 2.6 | 7.5 | 12.6 | > 20 | 11.8 | > 20 | 11.3 | 
3 | COc1cc2cc(Cn3cc(CN4CCCc5ccccc54)nn3)c3cc(OC)c(OC)cc3c2cc1OC | > 20 | 13.9 | > 20 | > 20 | > 20 | > 20 | > 20 | > 20 | > 20 | 
4 | COc1cc2cc(Cn3cc(COc4c(C)cc(C)cc4C)nn3)c3cc(OC)c(OC)cc3c2cc1OC | > 20 | > 20 | > 20 | > 20 | 17.6 | 12.4 | > 20 | 12.6 | 6.2 | 
5 | COc1cc2cc(Cn3cc(COc4cc(OC)c(OC)c(OC)c4)nn3)c3cc(OC)c(OC)cc3c2cc1OC | > 20 | > 20 | > 20 | 14.8 | > 20 | > 20 | 19.2 | > 20 | > 20 | 
6 | COc1cc2cc(Cn3cc(COc4ccc5c(c4)OCO5)nn3)c3cc(OC)c(OC)cc3c2cc1OC | 14.5 | 13.2 | 16.7 | 9.5 | > 20 | 18.1 | 12.6 | 18.9 | 6.5 | 
7 | COc1cc2cc(Cn3cc(CN4C(=O)c5ccc(C)cc5C4=O)nn3)c3cc(OC)c(OC)cc3c2cc1OC | 12.3 | 7.12 | 1.87 | 3.5 | 2.7 | 3.9 | 4.6 | 6.5 | 10 | Active
8 | O=c1[nH]cc(F)c(=O)[nH]1 [FLUOROURACIL] | 1.6 | 1.2 | 2.18 | 14.7 | 1.86 |  | 4.33 |  |  | 
9 | COc1cc2cc(Cn3cc(COc4ccc(Br)cc4)nn3)c3cc(OC)c(OC)cc3c2cc1OC | > 20 | > 20 | > 20 | 3.9 | 3.8 | > 20 | > 20 | > 20 | > 20 | 
